Data reported in PMC5949723 (Journal of Medicinal Chemistry, 2018).
Each block holds one compound with its values, some of them ahead of it.

Assays:
[1] = molecular target: T1, full length TbrPDEB1 (Trypanosoma brucei, UniProt Q8WQX9); experiment: Phosphodiesterase activity assay; format: biochemical; conditions: for Selectivity, hPDE4B1 (Ki)/TbrPDEB1 (Ki): ratio of Ki values
T1 sequence (Q8WQX9 1-930): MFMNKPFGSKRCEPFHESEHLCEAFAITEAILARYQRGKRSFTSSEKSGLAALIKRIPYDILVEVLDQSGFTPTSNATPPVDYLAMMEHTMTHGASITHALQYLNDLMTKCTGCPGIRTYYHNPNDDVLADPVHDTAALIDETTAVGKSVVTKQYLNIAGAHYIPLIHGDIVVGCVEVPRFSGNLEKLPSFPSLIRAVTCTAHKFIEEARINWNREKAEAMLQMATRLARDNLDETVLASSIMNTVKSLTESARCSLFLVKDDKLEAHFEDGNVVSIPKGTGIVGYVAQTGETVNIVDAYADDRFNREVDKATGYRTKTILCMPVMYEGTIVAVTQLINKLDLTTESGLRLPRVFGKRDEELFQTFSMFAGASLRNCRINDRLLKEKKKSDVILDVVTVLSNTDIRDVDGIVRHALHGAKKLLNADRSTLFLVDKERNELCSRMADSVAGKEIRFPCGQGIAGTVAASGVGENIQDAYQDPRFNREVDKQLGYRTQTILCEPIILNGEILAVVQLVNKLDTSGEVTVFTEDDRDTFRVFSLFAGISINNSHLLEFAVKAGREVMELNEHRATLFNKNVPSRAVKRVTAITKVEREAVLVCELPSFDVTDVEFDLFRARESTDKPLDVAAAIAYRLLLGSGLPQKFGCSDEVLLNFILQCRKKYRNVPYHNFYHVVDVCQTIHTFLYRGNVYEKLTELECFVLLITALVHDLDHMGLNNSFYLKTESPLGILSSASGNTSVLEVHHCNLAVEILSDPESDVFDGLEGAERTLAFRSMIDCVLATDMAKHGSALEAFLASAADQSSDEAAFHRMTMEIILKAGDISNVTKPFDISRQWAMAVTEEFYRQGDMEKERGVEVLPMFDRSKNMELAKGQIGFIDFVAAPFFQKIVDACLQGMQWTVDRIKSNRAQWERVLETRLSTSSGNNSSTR

[2] = molecular target: T2, full length recombinant hPDE4B1 (Homo sapiens, UniProt Q07343); experiment: Phosphodiesterase activity assay; format: biochemical
[3] = tested on: intracellular cAMP levels in T. brucei; experiment: Intracellular cAMP measurements in bloodstream form trypanosomes; format: cell-based, T. brucei Lister 427; conditions: 5 h
In short: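 Log-phase bloodstream forms, HMI-9 with 10% heat-inactivated FBS, 37 °C, 5% CO2, set at 2 × 10^6 cells/mL. Dosed 5 h with test compound at 0.1, 0.33, 1, 3.3 or 10 μM (final), 0.3 μM PDE inhibitor positive control, 0.025 μM pentamidine, or no drug. 5 × 10^6 cells pelleted and lysed in 0.1 M HCl on ice 20 min; cAMP assayed in extracts in duplicate. Mean of four determinations ± SEM, Student's t-test, P < 0.05.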

[4] = tested on: T. brucei bloodstream forms; experiment: Microscopy and DAPI staining; format: cell-based; conditions: 10 μM
In short: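 Lister 427 bloodstream forms in HMI-9 with 10% heat-inactivated FBS, 37 °C, 5% CO2, seeded at 2 × 10^5 cells/mL with 10 μM test compound. Sampled at 0, 6, 12 and 24 h, pelleted at 4 °C, washed in PBS pH 7.4 and spread on slides. DAPI-stained; brightfield and fluorescence imaging scored nuclear and kinetoplast division, cytokinesis and morphology.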

[5] = molecular target: T1, full length TbrPDEB1; conditions: established hPDE4 inhibitors; cited from earlier work
[6] = tested on: T. brucei cellular PDE activity; conditions: cited from earlier work
[7] = tested on: T. brucei; conditions: cited from earlier work
[8] = molecular target: T2, full length recombinant hPDE4B1; conditions: read-out: hPDE4B1 IC50; cited from earlier work
[9] = tested on: hPDE4 subtypes; conditions: read-out: hPDE4 subtypes IC50; cited from earlier work

T2 sequence (Q07343 whole entry): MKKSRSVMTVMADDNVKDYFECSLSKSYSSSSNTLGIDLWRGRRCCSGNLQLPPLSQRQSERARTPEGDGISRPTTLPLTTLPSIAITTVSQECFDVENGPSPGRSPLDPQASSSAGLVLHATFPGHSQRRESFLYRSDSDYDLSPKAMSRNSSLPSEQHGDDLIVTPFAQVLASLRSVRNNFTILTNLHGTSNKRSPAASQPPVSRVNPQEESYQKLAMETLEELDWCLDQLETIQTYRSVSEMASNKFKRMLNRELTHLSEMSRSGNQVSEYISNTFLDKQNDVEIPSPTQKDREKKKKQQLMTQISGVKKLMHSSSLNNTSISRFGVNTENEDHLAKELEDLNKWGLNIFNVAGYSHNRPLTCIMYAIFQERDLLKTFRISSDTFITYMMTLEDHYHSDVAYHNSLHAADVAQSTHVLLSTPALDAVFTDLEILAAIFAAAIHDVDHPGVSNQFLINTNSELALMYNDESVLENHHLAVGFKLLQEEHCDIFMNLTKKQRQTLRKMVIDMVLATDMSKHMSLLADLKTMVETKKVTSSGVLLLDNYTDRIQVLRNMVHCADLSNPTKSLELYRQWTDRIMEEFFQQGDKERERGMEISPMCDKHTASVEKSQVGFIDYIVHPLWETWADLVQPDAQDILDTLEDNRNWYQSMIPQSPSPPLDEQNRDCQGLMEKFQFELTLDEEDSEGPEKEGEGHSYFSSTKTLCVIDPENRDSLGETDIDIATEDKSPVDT

Compound: COc1ccc(C2CNC(=O)C2)cc1OC1CCCC1 (stereo not drawn) [rolipram]
inhibition of the enzyme TbrPDEB1 [5]: do not inhibit | inhibition of T. brucei cellular PDE activity [6]: do not inhibit | killing of the parasite [7]: do not kill the parasite

Compound: N=C(N)c1ccc(OCCCCCOc2ccc(C(=N)N)cc2)cc1 [pentamidine, reference compound]
effect on intracellular cAMP level ([3]; negative control, 0.025 μM, versus untreated parasites): not statistically different from untreated parasites

Compound: COc1ccc(C2=NN(C3CCCCCC3)C(=O)C3CC=CCC23)cc1-c1ccc(C(=O)N2CC[C@@H](O)C2)cc1 (mixture of isomers) [compound 21, cis-2-Cycloheptyl-4-(4′-((R)-3-hydroxy-pyrrolidine-1-carbonyl)-6-methoxy-[1,1′-biphenyl]-3-yl)-4a,5,8,8a-tetrahydrophthalazin-1(2H)-one]
Selectivity, hPDE4B1 (Ki)/TbrPDEB1 (Ki) [1]: 9

Compound: CCOC(=O)c1cnc2c(cnn2CC)c1NN=C(C)C [etazolate]
inhibition of the enzyme TbrPDEB1 [5]: do not inhibit | inhibition of T. brucei cellular PDE activity [6]: do not inhibit | killing of the parasite [7]: do not kill the parasite

Compound: COc1ccc(C2=NN(C3CCCCCC3)C(=O)[C@@H]3CC=CC[C@H]23)cc1OCCCCOc1ccc(-c2nnn[nH]2)cc1 [compound 1]
effect on intracellular cAMP level ([3]; positive control 0.3 μM, compared with 10 μM of 8): equally effective | IC50 [8]: 0.6 nM | IC50 [9]: < 1 nM

The next lines start with results.

Ki [1]: 100 nM | Ki [2]: 1000 nM
Compound: COc1ccc(C2=NN(C3CCCCCC3)C(=O)[C@@H]3CC=CC[C@H]23)cc1-c1ccc(C(=O)NCC(N)=O)cc1 (relative stereo) [compound 8, N-(2-Amino-2-oxoethyl)-5′-(cis-3-cycloheptyl-4-oxo-3,4,4a,5,8,8a-hexahydrophthalazin-1-yl)-2′-methoxy-[1,1′-biphenyl]-4-carboxamide]
effect on intracellular cAMP level ([3]; 100 nM, P < 0.05): small but significant effect | effect on intracellular cAMP level ([3]; 10 μM, P < 0.001): strong increase of cAMP level | cellular phenotype by fluorescence microscopy ([4]; 6 h): defect in cytokinesis | cellular phenotype by fluorescence microscopy ([4]; 12 h): rounded cells with multiple flagella, some of them detached, and at least 4 nuclei | cellular phenotype by fluorescence microscopy ([4]; 24 h): only a few live cells could be detected, all of which were severely misshapen

selectivity for TbrPDEB1 over hPDE4B1 [1]: ~8 fold
Compound: COc1ccc(C2=NN(C3CCCCCC3)C(=O)[C@@H]3CC=CC[C@H]23)cc1-c1ccc(C(=O)NCC(=O)NCCO)cc1 (relative stereo) [compound 16, 5′-(cis-3-Cycloheptyl-4-oxo-3,4,4a,5,8,8a-hexahydrophthalazin-1-yl)-N-(2-((2-hydroxyethyl)amino)-2-oxoethyl)-2′-methoxy-[1,1′-biphenyl]-4-carboxamide]

Ki [1]: 200 nM | Selectivity, hPDE4B1 (Ki)/TbrPDEB1 (Ki) [1]: 15 | Ki [2]: 3160 nM
Compound: COc1ccc(C2=NN(C(C)C)C(=O)C3CC=CCC23)cc1-c1ccc(C(=O)N2CC[C@@H](O)C2)cc1 (mixture of isomers) [compound 22, cis-4-(4′-((R)-3-Hydroxypyrrolidine-1-carbonyl)-6-methoxy-[1,1′-biphenyl]-3-yl)-2-isopropyl-4a,5,8,8a-tetrahydrophthalazin-1(2H)-one]

selectivity for TbrPDEB1 over hPDE4B1 [1]: more than 10 fold | Selectivity, hPDE4B1 (Ki)/TbrPDEB1 (Ki) [1]: 18 | Ki [2]: 10000 nM
Compound: COc1ccc(C2=NN(C(C)C)C(=O)C3CC=CCC23)cc1-c1ccc(C(=O)N2CCC[C@@H]2C(N)=O)cc1 (mixture of isomers) [compound 24, (R)-1-(5′-(cis-3-Isopropyl-4-oxo-3,4,4a,5,8,8a-hexahydrophthalazin-1-yl)-2′-methoxy-[1,1′-biphenyl]-4-carbonyl)pyrrolidine-2-carboxamide]

selectivity for TbrPDEB1 over hPDE4B1 [1]: more than 10 fold
Compound: COc1ccc(C2=NN(C3CCCCCC3)C(=O)C3CC=CCC23)cc1-c1ccc(C(=O)N2CCC[C@@H]2C(N)=O)cc1 (mixture of isomers) [compound 23, (R)-1-(5′-(cis-3-Cycloheptyl-4-oxo-3,4,4a,5,8,8a-hexahydrophthalazin-1-yl)-2′-methoxy-[1,1′-biphenyl]-4-carbonyl)pyrrolidine-2-carboxamide]

fold less potent against TbrPDEB1 than optical isomer 8b ([1]; 8a versus 8b): 100 fold
Compound: COc1ccc(C2=NN(C3CCCCCC3)C(=O)[C@H]3CC=CC[C@@H]23)cc1-c1ccc(C(=O)NCC(N)=O)cc1 [8a, N-(2-Amino-2-oxoethyl)-5′-((4aS,8aR)-3-cycloheptyl-4-oxo-3,4,4a,5,8,8a-hexahydrophthalazin-1-yl)-2′-methoxy-[1,1′-biphenyl]-4-carboxamide]
